# Experimental data pooled from the literature.
# Each line is one published result; the experiments were not run side by side.
# Target: Inhibitor of nuclear factor kappa-B kinase subunit epsilon (IKBKE, Homo sapiens, UniProt Q14164)
# Residues used in one study (Q14164 1-716): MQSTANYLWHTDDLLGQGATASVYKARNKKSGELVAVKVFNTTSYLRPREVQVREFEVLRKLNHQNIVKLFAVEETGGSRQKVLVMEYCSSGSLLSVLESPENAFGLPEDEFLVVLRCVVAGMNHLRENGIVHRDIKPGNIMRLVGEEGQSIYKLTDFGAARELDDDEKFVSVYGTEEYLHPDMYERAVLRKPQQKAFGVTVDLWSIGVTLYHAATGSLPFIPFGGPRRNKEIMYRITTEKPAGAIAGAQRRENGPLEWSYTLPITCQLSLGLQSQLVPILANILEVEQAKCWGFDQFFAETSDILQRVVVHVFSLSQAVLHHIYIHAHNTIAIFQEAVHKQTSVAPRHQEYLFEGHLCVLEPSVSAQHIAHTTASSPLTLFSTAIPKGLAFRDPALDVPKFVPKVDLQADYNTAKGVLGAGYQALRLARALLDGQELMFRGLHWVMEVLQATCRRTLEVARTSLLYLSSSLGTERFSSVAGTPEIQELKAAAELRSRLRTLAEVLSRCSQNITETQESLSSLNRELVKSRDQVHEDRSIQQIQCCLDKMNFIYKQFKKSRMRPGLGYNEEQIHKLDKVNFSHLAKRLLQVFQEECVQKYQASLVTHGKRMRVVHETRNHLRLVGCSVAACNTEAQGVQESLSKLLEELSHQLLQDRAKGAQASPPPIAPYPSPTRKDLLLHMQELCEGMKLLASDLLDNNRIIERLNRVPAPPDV
SMILES,assay,conditions,quantity,value
COc1ccnn2ncc(-c3ccnc(N(C)C)n3)c12,binding,1 µM,remaining binding,94%
CC(=O)C1=C(C)N(c2cccc(C(F)(F)F)c2)C(=O)N[C@@H]1c1ccc(C#N)nc1,"cell-free assay, competition with immobilised ligand",1 µM,remaining binding,98.2%
Cc1ccc(C(=O)NCc2ccsc2)cc1C#Cc1cn(C(C)C)c2ncnc(N)c12,"enzyme activity, inhibitor",1 µM,activity vs control,104%
O=C1c2ccccc2-c2n[nH]c3cccc1c23,"enzyme activity, inhibitor",0.5 µM,activity vs control,88.9%
COc1cc(-c2cn(C3CCc4c(F)cccc4N(CC(F)(F)F)C3=O)nn2)ccc1-n1cnc(C)c1 (stereo not shown),"cell-free assay, competition with immobilised ligand",1 µM,remaining binding,100%
CN1CCc2cc(Nc3ncc(C4CC4)c(NCCCNC(=O)C4CCC4)n3)ccc2C1,"enzyme activity, inhibitor, radiometric",1 µM,remaining activity,4%
CC/C(=N\NC(=O)NCc1cccc(O)c1)c1ccc(O)c(C)c1O,"enzyme activity, inhibitor",0.1 µM,inhibition,-0.4%
C[C@@H]1CN(c2cc(-c3nn(C)c4ccc(OC5(C)CC5)cc34)ncn2)C[C@H](C)O1,"cell-free assay, competition with immobilised ligand",1 µM,remaining binding,65%
N#CCCc1ccc2c(c1)-c1[nH]c3ccc([N+](=O)[O-])cc3c1CC(=O)N2,cell-free assay,0.5 µM,remaining signal,89.2%
Cc1nn(CC(F)(F)F)cc1Nc1nccc(NCc2ccc(S(N)(=O)=O)cc2)n1,"enzyme activity, inhibitor, radiometric",1 µM,remaining activity,73%
O=c1nc(-c2ccccn2)sc2ccccc12,"binding, competition with immobilised ligand",1 µM,remaining binding,100%
COc1cc(Nc2c(C#N)cnc3cc(OCCCN4CCN(C)CC4)c(OC)cc23)c(Cl)cc1Cl,cell-free assay,0.5 µM,remaining signal,75.4%
Cc1nn(CC(F)(F)F)cc1Nc1nccc(NCCc2cnc[nH]2)n1,"enzyme activity, inhibitor, radiometric",1 µM,remaining activity,83%
Cc1c(NC(=O)c2cc(C(N)=O)nc3cc(F)ccc23)c(C(F)(F)F)nn1Cc1ccc(C#N)cc1,"cell-free assay, competition with immobilised ligand",1 µM,remaining binding,75%
NS(=O)(=O)c1ccc(CNc2nc(Nc3cccc(NC(=O)N4CCCC4)c3)ncc2C2CC2)cc1,"enzyme activity, inhibitor, radiometric",1 µM,remaining activity,52%
COc1ccc(COc2ccc(Cc3cnc(N)nc3N)cc2OC)cc1,cell-free assay,0.5 µM,remaining signal,96.7%
NS(=O)(=O)c1ccc(CNc2nc(Nc3cccc(CN4CCOCC4)c3)ncc2C2CC2)cc1,"enzyme activity, inhibitor, radiometric",1 µM,remaining activity,43%
Nc1c(C(=O)NCc2ccc(C(=O)NCCCC3CCCCC3)cc2)cnn1-c1ccccc1,"cell-free assay, competition with immobilised ligand",0.1 µM,remaining binding,100%
Cc1nn(CC(F)(F)F)cc1Nc1ncc(Br)c(NCCCNC(=O)C2CCC2)n1,"enzyme activity, inhibitor, radiometric",1 µM,remaining activity,1%
Cc1c[nH]c2nccc(Oc3c(F)cc(Nc4cc(Cl)nc(N)n4)cc3F)c12,"cell-free assay, competition with immobilised ligand",0.1 µM,remaining binding,93%
COc1cc2ncnc(Nc3ccc(Oc4ccccc4)cc3C)c2cc1OC,"enzyme activity, inhibitor",1 µM,inhibition,5%
Cc1nn(CC(F)(F)F)cc1Nc1nccc(NCCCNC(=O)C2CCC2)n1,"enzyme activity, inhibitor, radiometric",1 µM,remaining activity,63%
